Reference: ChEMBL document CHEMBL5252516, “Linker Modification Strategies To Control the Prostate-Specific Membrane Antigen (PSMA)-Targeting and Pharmacokinetic Properties of DOTA-Conjugated PSMA Inhibitors” (J Med Chem, 2016)

How the values were obtained:
[1] = biological target: T1, Glutamate carboxypeptidase 2 (Homo sapiens, UniProt Q04609); assay: Binding affinity to PSMA in human LNCaP cells after 45 mins in presence of 68Ga-labeled PSMA-10 by gamma counting assay; format: cell-based
Target sequence in this assay (Q04609 whole entry): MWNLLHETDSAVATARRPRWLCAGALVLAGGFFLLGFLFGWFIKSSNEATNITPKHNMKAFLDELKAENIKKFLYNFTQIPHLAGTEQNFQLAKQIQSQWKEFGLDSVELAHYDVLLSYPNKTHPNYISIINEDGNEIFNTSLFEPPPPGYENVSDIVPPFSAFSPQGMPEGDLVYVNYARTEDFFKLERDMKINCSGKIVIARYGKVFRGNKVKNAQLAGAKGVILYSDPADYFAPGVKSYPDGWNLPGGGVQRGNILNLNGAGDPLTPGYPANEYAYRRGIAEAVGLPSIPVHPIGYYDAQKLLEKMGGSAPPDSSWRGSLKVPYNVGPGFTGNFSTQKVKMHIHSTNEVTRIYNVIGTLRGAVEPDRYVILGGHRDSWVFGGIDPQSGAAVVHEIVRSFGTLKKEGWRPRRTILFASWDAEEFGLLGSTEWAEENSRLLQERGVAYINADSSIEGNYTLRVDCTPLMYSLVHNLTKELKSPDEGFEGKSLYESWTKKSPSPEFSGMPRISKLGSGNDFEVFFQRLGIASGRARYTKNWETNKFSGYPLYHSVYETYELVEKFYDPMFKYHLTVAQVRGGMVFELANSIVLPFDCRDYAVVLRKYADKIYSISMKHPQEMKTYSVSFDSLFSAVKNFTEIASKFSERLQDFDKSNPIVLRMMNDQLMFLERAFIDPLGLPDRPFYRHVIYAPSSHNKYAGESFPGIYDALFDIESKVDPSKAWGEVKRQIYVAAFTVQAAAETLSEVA

[2] = Retention time of the compound by HPLC; format: physicochemical
[3] = Ratio of drug uptake in tumor to muscle in iv dosed BALB/c athymic nude mouse xenografted with human LNCaP cells treated with 68Ga-labeled compound measured after 1 hr by microPET imaging analysis; format: ADME, organism-based; settings: in vivo
Outline: (§1)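 Male BALB/c nu/nu mice, 6–8 weeks old, with subcutaneous LNCaP xenografts (6 × 10^6 cells in 50% Matrigel, right trunk) of about 1 cm. Tail-vein injection of 68Ga-labelled compound (~30 MBq, 0.5 nmol) under sevoflurane. Dynamic µPET: 60 min emission scan, then 100–120 min scan. SUVmean for tumor, muscle and kidney at 1 h; tumor/muscle ratio. One animal per compound.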

[4] = biological target: T1, Glutamate carboxypeptidase 2; assay: Inhibition of PSMA in human LNCaP cells assessed as cell surface binding per 10^6 cells using 177Lu-labeled compound after 45 mins by gamma counting analysis; format: cell-based
Outline: (§2)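 LNCaP cells (10^5/well) seeded on poly-L-lysine 24 h before. Incubated 45 min at 37 °C with 32 nM 177Lu-labelled compound (25 GBq/µmol) in Opti-MEM, with or without 500 µM 2-PMPA as blocker. Four ice-cold PBS washes, surface fraction stripped with 50 mM glycine pH 2.8, internalized fraction released by 0.3 M NaOH lysis. Both fractions gamma-counted, specific values given as %IA/10^6 cells. Triplicate.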
Target sequence in this assay (Q04609 whole entry, looked up): as the sequence (Q04609 whole entry) above

[5] = biological target: T1, Glutamate carboxypeptidase 2; assay: Inhibition of PSMA in human LNCaP cells assessed as specific internalization per 10^6 cells using 177Lu-labeled compound after 45 mins by gamma counting analysis; format: cell-based; outline: as §2
Target sequence in this assay (Q04609 whole entry, looked up): as the sequence (Q04609 whole entry) above

[6] = Distribution coefficient, logD of the compound at pH 7.4 in n-octanol/0.1 M HEPES by shake flask method; format: physicochemical
Outline: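 Radiolabelled compound shaken to equilibrium in n-octanol / 0.1 M HEPES pH 7.4. Aliquots of both phases gamma-counted and logD calculated from the phase ratio. Mean ± SD.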

[7] = Drug uptake in iv dosed BALB/c athymic nude mouse kidney xenografted with human LNCaP cells treated with 68Ga-labeled compound measured after 1 hr by microPET imaging analysis; format: ADME, organism-based; settings: in vivo; outline: as §1
[8] = Drug uptake in iv dosed BALB/c athymic nude mouse tumor xenografted with human LNCaP cells treated with 68Ga-labeled compound measured after 1 hr by microPET imaging analysis; format: ADME, organism-based; settings: in vivo; outline: as §1
[9] = Drug uptake in iv dosed BALB/c athymic nude mouse muscle xenografted with human LNCaP cells treated with 68Ga-labeled compound measured after 1 hr by microPET imaging analysis; format: ADME, organism-based; settings: in vivo; outline: as §1
[10] = Drug uptake in iv dosed BALB/c athymic nude mouse tumor xenografted with human LNCaP cells treated with 68Ga-labeled compound measured upto 120 mins by microPET imaging analysis; format: ADME, organism-based; settings: in vivo, 2 h; outline: as §1
[11] = Binding affinity to human serum protein after 1 hr by gel filtration method; format: ADME

O=C(O)CCc1ccc(O)c(CN(CCN(CC(=O)O)Cc2cc(CCC(=O)NCCCCCC(=O)NCCCC[C@H](NC(=O)N[C@@H](CCC(=O)O)C(=O)O)C(=O)O)ccc2O)CC(=O)O)c1 [GOZETOTIDE]
Ki [1]: 12 nM | Retention_time [2]: 1.69 min | Ratio [3]: 4.9 | specific cell surface binding (% of applied activity per 10^6 cells) [4]: 10.6% | specific internalization (% of added activity per 10^6 cells) [5]: 9.47% | logD [6]: -1.71

O=C(O)CC[C@H](NC(=O)N[C@@H](CCCCNC(=O)[C@H]1CC[C@H](CNC(=O)[C@H]2CC[C@H](CNC(=O)[C@H]3CC[C@H](CNC(=O)CN4CCN(CC(=O)O)CCN(CC(=O)O)CCN(CC(=O)O)CC4)CC3)CC2)CC1)C(=O)O)C(=O)O
SUV [7]: 2.91 | Ki [1]: 19.4 nM | Retention_time [2]: 2.28 min | Ratio [3]: 0.9 | specific cell surface binding (% of applied activity per 10^6 cells) [4]: 0.23% | SUV [8]: 0.18 | specific internalization (% of added activity per 10^6 cells) [5]: 0.03% | SUV [9]: 0.21 | Drug uptake [10]: Not Active | logD [6]: -1.98

O=C(O)CC[C@H](NC(=O)N[C@@H](CCCCNC(=O)c1ccc(CNC(=O)c2ccc(CNC(=O)CN3CCN(CC(=O)O)CCN(CC(=O)O)CCN(CC(=O)O)CC3)cc2)cc1)C(=O)O)C(=O)O
SUV [7]: 3.16 | Ki [1]: 7.51 nM | Retention_time [2]: 1.78 min | Ratio [3]: 5.6 | specific cell surface binding (% of applied activity per 10^6 cells) [4]: 14.3% | SUV [8]: 0.56 | specific internalization (% of added activity per 10^6 cells) [5]: 3.66% | SUV [9]: 0.1 | Drug uptake [10]: Active | logD [6]: -1.94

O=C(O)CC[C@H](NC(=O)N[C@@H](CCCCNC(=O)[C@H](Cc1ccc(-c2ccccc2)cc1)NC(=O)CN1CCN(CC(=O)O)CCN(CC(=O)O)CCN(CC(=O)O)CC1)C(=O)O)C(=O)O
SUV [7]: 6.57 | Ki [1]: 0.5 nM | Retention_time [2]: 2.59 min | Ratio [3]: 2.7 | specific cell surface binding (% of applied activity per 10^6 cells) [4]: 4.93% | SUV [8]: 0.63 | specific internalization (% of added activity per 10^6 cells) [5]: 2.22% | SUV [9]: 0.23 | Drug uptake [10]: Active | logD [6]: -1.98

O=C(O)CC[C@H](NC(=O)N[C@@H](CCCCNC(=O)[C@H](Cc1ccc2ccccc2c1)NC(=O)CN1CCN(CC(=O)O)CCN(CC(=O)O)CCN(CC(=O)O)CC1)C(=O)O)C(=O)O
SUV [7]: 4.79 | Ki [1]: 28.6 nM | Retention_time [2]: 2.71 min | Ratio [3]: 1.6 | specific cell surface binding (% of applied activity per 10^6 cells) [4]: 1.68% | SUV [8]: 0.31 | specific internalization (% of added activity per 10^6 cells) [5]: 1.77% | SUV [9]: 0.2 | logD [6]: -2.03

O=C(O)CC[C@H](NC(=O)N[C@@H](CCCCNC(=O)[C@@H](Cc1ccc2ccccc2c1)NC(=O)[C@H]1CC[C@H](CNC(=O)CN2CCN(CC(=O)O)CCN(CC(=O)O)CCN(CC(=O)O)CC2)CC1)C(=O)O)C(=O)O
SUV [7]: 3.98 | Ki [1]: 8.86 nM | Retention_time [2]: 2.56 min | specific cell surface binding (% of applied activity per 10^6 cells) [4]: 12.2% | SUV [8]: 0.69 | specific internalization (% of added activity per 10^6 cells) [5]: 7.18% | SUV [9]: 0.27 | Drug uptake [10]: Active | logD [6]: -2.02

O=C(O)CC[C@H](NC(=O)N[C@@H](CCCCNC(=O)[C@H]1CC[C@H](CNC(=O)CN2CCN(CC(=O)O)CCN(CC(=O)O)CCN(CC(=O)O)CC2)CC1)C(=O)O)C(=O)O
SUV [7]: 6.86 | Ki [1]: 9.33 nM | Retention_time [2]: 1.81 min | Ratio [3]: 1.5 | specific cell surface binding (% of applied activity per 10^6 cells) [4]: 4.14% | SUV [8]: 0.23 | specific internalization (% of added activity per 10^6 cells) [5]: 1.24% | SUV [9]: 0.15 | Drug uptake [10]: Not Active | logD [6]: -0.91

O=C(O)CC[C@H](NC(=O)N[C@@H](CCCCNC(=O)[C@H](Cc1ccc2ccccc2c1)NC(=O)CCCCCNC(=O)CN1CCN(CC(=O)O)CCN(CC(=O)O)CCN(CC(=O)O)CC1)C(=O)O)C(=O)O
SUV [7]: 2.26 | Ki [1]: 6.31 nM | Retention_time [2]: 2.58 min | Ratio [3]: 2 | specific cell surface binding (% of applied activity per 10^6 cells) [4]: 9.07% | SUV [8]: 0.14 | specific internalization (% of added activity per 10^6 cells) [5]: 2.99% | SUV [9]: 0.07 | logD [6]: -1.88

O=C(O)CC[C@H](NC(=O)N[C@@H](CCCCNC(=O)[C@H]1CC[C@H](CNC(=O)[C@H](Cc2ccc3ccccc3c2)NC(=O)CN2CCN(CC(=O)O)CCN(CC(=O)O)CCN(CC(=O)O)CC2)CC1)C(=O)O)C(=O)O
SUV [7]: 3.62 | Ki [1]: 17.7 nM | Retention_time [2]: 2.48 min | Ratio [3]: 3.5 | specific cell surface binding (% of applied activity per 10^6 cells) [4]: 1.09% | SUV [8]: 0.39 | specific internalization (% of added activity per 10^6 cells) [5]: 0.13% | SUV [9]: 0.11 | Drug uptake [10]: Not Active | logD [6]: -1.44

O=C(O)CC[C@H](NC(=O)N[C@@H](CCCCNC(=O)[C@H](Cc1cccc2ccccc12)NC(=O)[C@H]1CC[C@H](CNC(=O)CN2CCN(CC(=O)O)CCN(CC(=O)O)CCN(CC(=O)O)CC2)CC1)C(=O)O)C(=O)O
SUV [7]: 2.15 | Ki [1]: 12.8 nM | Retention_time [2]: 2.59 min | Ratio [3]: 3.6 | specific cell surface binding (% of applied activity per 10^6 cells) [4]: 6.58% | SUV [8]: 0.29 | specific internalization (% of added activity per 10^6 cells) [5]: 0.9% | SUV [9]: 0.08 | Drug uptake [10]: Not Active | logD [6]: -1.95

O=C(O)CC[C@H](NC(=O)N[C@@H](CCCCNC(=O)c1ccc(CNC(=O)CN2CCN(CC(=O)O)CCN(CC(=O)O)CCN(CC(=O)O)CC2)cc1)C(=O)O)C(=O)O
SUV [7]: 2.68 | Ki [1]: 1.97 nM | Retention_time [2]: 1.56 min | Ratio [3]: 2.2 | specific cell surface binding (% of applied activity per 10^6 cells) [4]: 8.54% | SUV [8]: 0.28 | specific internalization (% of added activity per 10^6 cells) [5]: 5.11% | SUV [9]: 0.13 | Drug uptake [10]: Active | logD [6]: -1.99

O=C(O)CC[C@H](NC(=O)N[C@@H](CCCCNC(=O)c1ccc(CNC(=O)c2ccc(CNC(=O)c3ccc(CNC(=O)c4ccc(CNC(=O)CN5CCN(CC(=O)O)CCN(CC(=O)O)CCN(CC(=O)O)CC5)cc4)cc3)cc2)cc1)C(=O)O)C(=O)O
SUV [7]: 2.21 | Ki [1]: 6.19 nM | Retention_time [2]: 2.44 min | Ratio [3]: 2.1 | specific cell surface binding (% of applied activity per 10^6 cells) [4]: 25.2% | SUV [8]: 0.52 | specific internalization (% of added activity per 10^6 cells) [5]: 6.86% | SUV [9]: 0.25 | Drug uptake [10]: Active | logD [6]: -2.12

O=C(O)CC[C@H](NC(=O)N[C@@H](CCCCNC(=O)c1ccc(CNC(=O)[C@H](Cc2ccc3ccccc3c2)NC(=O)[C@H]2CC[C@H](CNC(=O)CN3CCN(CC(=O)O)CCN(CC(=O)O)CCN(CC(=O)O)CC3)CC2)cc1)C(=O)O)C(=O)O
SUV [7]: Not Determined(Unstable) | Retention_time [2]: 2.7 min | Ratio [3]: Not Determined(Unstable) | SUV [8]: Not Determined(Unstable) | SUV [9]: Not Determined(Unstable)

O=C(O)CC[C@H](NC(=O)N[C@@H](CCCCNC(=O)[C@H](Cc1ccc2ccccc2c1)NC(=O)[C@H]1CC[C@H](CNC(=O)CN2CCN(CC(=O)O)CCN(CC(=O)O)CCN(CC(=O)O)CC2)CC1)C(=O)O)C(=O)O [VIPIVOTIDE TETRAXETAN]
SUV [7]: 2.87 | Retention_time [2]: 2.63 min | specific cell surface binding (% of applied activity per 10^6 cells) [4]: 11.4% | SUV [8]: 0.59 | specific internalization (% of added activity per 10^6 cells) [5]: 16.2% | SUV [9]: 0.07 | Drug uptake [10]: Active | logD [6]: -2 | PB [11]: Not Active
